{"data": "Assay results collected from several papers", "cell line": "HCT-116", "effect on": "cell growth or viability", "note": "Lines come from different studies, so protocols differ."}
{"Structure (SMILES)": "COc1cc([C@@H]2c3cc4c(cc3[C@@H](O[C@@H]3O[C@@H]5CO[C@@H](C)O[C@H]5[C@H](O)[C@H]3O)[C@H]3COC(=O)[C@H]23)OCO4)cc(OC)c1O", "assay": "SRB", "conditions": "72 h", "IC50": "2.4 µM"}
{"Structure (SMILES)": "O=c1cc(OCc2cc(-c3ccc(C(F)(F)F)cc3)no2)c2ccccc2o1", "assay": "MTS", "conditions": "72 h", "IC50": "> 100 µM"}
{"Structure (SMILES)": "Cc1ccc(CN2C(=O)C(=Nc3cccc(C)c3)c3ccccc32)cc1", "assay": "MTT", "conditions": "48 h", "IC50": "0.39 µM"}
{"Structure (SMILES)": "COc1cccc(NC(=S)N/N=C/c2cccc3cc4ccccc4nc23)c1", "assay": "MTT", "conditions": "48 h", "IC50": "49.6 µM"}
{"Structure (SMILES)": "c1ccc(-c2noc(-c3nn(Cc4ccc5ccccc5c4)c4ccccc34)n2)cc1", "conditions": "48 h", "IC50": "173 µM"}
{"Structure (SMILES)": "Cc1cc2c(C(N)=O)cccc2n1-c1nc2c(c(NCc3cccnc3)n1)CCCN2", "assay": "ATP luminescence", "conditions": "72 h", "IC50": "1 µM"}
{"Structure (SMILES)": "O=C(C=Cc1cccs1)c1ccc(OCCCOc2ccc(C(=O)C=Cc3cccs3)cc2)cc1", "assay": "MTT", "conditions": "48 h", "IC50": "30.7 µM"}
{"Structure (SMILES)": "C=CCN1C(=O)C(=Nc2cccc(C)c2)c2ccccc21", "assay": "MTT", "conditions": "48 h", "IC50": "> 100 µM"}
{"Structure (SMILES)": "N#Cc1ccc(-c2cc(COc3cc(C(F)(F)F)nc4ccccc34)on2)cc1", "assay": "MTS", "conditions": "72 h", "IC50": "> 100 µM"}
{"Structure (SMILES)": "Fc1ccc2c(-c3ncc(-c4ccccc4)o3)nn(Cc3ccccc3)c2c1", "conditions": "48 h", "IC50": "82.6 µM"}
{"Structure (SMILES)": "O=C(CSc1nc2ccccc2s1)N/N=C/c1ccc(OCC(=O)Nc2ccc(Br)cc2)cc1", "assay": "MTS", "conditions": "72 h", "IC50": "> 100 µM"}
{"Structure (SMILES)": "c1ccc(-c2cc(CNc3cccc4cccnc34)on2)cc1", "assay": "MTS", "conditions": "72 h", "IC50": "> 100 µM"}
{"Structure (SMILES)": "O=c1[nH]cc(F)c(=O)[nH]1", "assay": "MTT", "conditions": "72 h", "IC50": "3.09 µM"}
{"Structure (SMILES)": "CC(=O)OC[C@H]1O[C@@H](n2cc(Cn3c(C(=O)/C=C/c4ccc(F)cc4)nc4ccccc43)nn2)[C@H](OC(C)=O)[C@@H](OC(C)=O)[C@H]1OC(C)=O", "assay": "LDH", "conditions": "48 h", "IC50": "6.49 µM"}
{"Structure (SMILES)": "COc1cccc(-c2cc(NCc3ccc4c(c3)OCO4)nc(N)n2)c1", "conditions": "72 h", "IC50": "0.347 µM"}
{"Structure (SMILES)": "O=C1CS/C(=N\\c2ccc(F)cc2O)N1c1nnc(-c2ccc(C(F)(F)F)cc2/N=C2\\SCC(=O)N2c2ccc(F)cc2O)s1", "assay": "MTT", "IC50": "17.2 µM"}
{"Structure (SMILES)": "Cc1cc(NS(=O)(=O)c2ccc(NC(=O)/C(C#N)=C/c3ccc(N4CCOCC4)cc3)cc2)no1", "assay": "MTT", "conditions": "48 h", "IC50": "67.8 µM"}
{"Structure (SMILES)": "O=[N+]([O-])c1cc(Br)c(O)c(C=NNc2ccc(Cl)cc2)c1", "assay": "MTT", "conditions": "24 h", "IC50": "16.6 µM"}
{"Structure (SMILES)": "O=C1C(=Nc2ccccc2I)c2ccccc2N1Cc1ccc([N+](=O)[O-])cc1", "assay": "MTT", "conditions": "48 h", "IC50": "1.7 µM"}
{"Structure (SMILES)": "Fc1ccc(NC(=S)N/N=C/c2cccc3cc4ccccc4nc23)cc1", "assay": "MTT", "conditions": "48 h", "IC50": "> 50 µM"}
{"Structure (SMILES)": "OCn1cncn1", "assay": "MTT", "conditions": "24 h", "IC50": "48.8 µM"}
{"Structure (SMILES)": "Cc1cc2c(C(N)=O)cccc2n1-c1nc2c(c(NCc3ccccc3)n1)CCCN2", "assay": "ATP luminescence", "conditions": "72 h", "IC50": "0.7 µM"}
{"Structure (SMILES)": "O=c1cc(OCc2cc(-c3ccccn3)no2)c2ccccc2o1", "assay": "MTS", "conditions": "72 h", "IC50": "> 100 µM"}
{"Structure (SMILES)": "O=C1C(=Nc2ccc(Cl)cc2)c2ccccc2N1Cc1cccc(Cl)c1", "assay": "MTT", "conditions": "48 h", "IC50": "7.71 µM"}
{"Structure (SMILES)": "Clc1ccc(Cn2nc(-c3ncc(-c4ccccc4)s3)c3ccccc32)c(Cl)c1", "conditions": "48 h", "IC50": "404 µM"}
{"Structure (SMILES)": "FC(F)(F)c1cc(OCc2cc(-c3ccc(Cl)cc3Cl)no2)c2ccccc2n1", "assay": "MTS", "conditions": "72 h", "IC50": "> 100 µM"}
{"Structure (SMILES)": "O=C1C(=Nc2ccc(Cl)cc2)c2ccccc2N1Cc1ccc([N+](=O)[O-])cc1", "assay": "MTT", "conditions": "48 h", "IC50": "1.75 µM"}
{"Structure (SMILES)": "O=[N+]([O-])c1cc(I)c(O)c(C=NNc2ccc(C(F)(F)F)cc2)c1", "assay": "MTT", "conditions": "24 h", "IC50": "9.43 µM"}
{"Structure (SMILES)": "CC1(P2(=O)CCCCC2)CCCCC1", "assay": "MTT", "conditions": "72 h", "IC50": "69.3 µM"}
{"Structure (SMILES)": "O=C1CS/C(=N\\c2cc(C(F)(F)F)ccc2-c2nnc(N3C(=O)CS/C3=N\\c3ccc(F)cc3)s2)N1c1ccc(F)cc1", "assay": "MTT", "IC50": "21.2 µM"}
{"Structure (SMILES)": "O=C(CSc1nc2ccccc2s1)N/N=C/c1ccc(OCC(=O)Nc2cccc(Br)c2)cc1", "assay": "MTS", "conditions": "72 h", "IC50": "> 100 µM"}
{"Structure (SMILES)": "CC(C)c1ccc(/C=C2\\NC(=S)N(c3ccccc3)C2=O)cc1", "assay": "MTT", "IC50": "63.2 µg/mL"}
{"Structure (SMILES)": "COc1ccc(CNC(=O)Cn2cc(COc3ncnc4[nH]cnc34)nn2)cc1", "assay": "MTT", "IC50": "> 100 µM"}
{"Structure (SMILES)": "O=[N+]([O-])c1cc(I)c(O)c(C=NNc2ccccc2)c1", "assay": "MTT", "conditions": "24 h", "IC50": "6.34 µM"}
{"Structure (SMILES)": "CC(C)c1cccc(C(C)C)c1N=C1C(=O)N(Cc2cccc(Cl)c2)c2ccccc21", "assay": "MTT", "conditions": "48 h", "IC50": "22.4 µM"}
{"Structure (SMILES)": "COc1ccc(NC(=S)N/N=C/c2cccc3cc4ccccc4nc23)cc1", "assay": "MTT", "conditions": "48 h", "IC50": "> 50 µM"}
{"Structure (SMILES)": "Fc1ccc2c(-c3nnc(Cc4ccccc4)s3)nn(Cc3ccccc3)c2c1", "conditions": "48 h", "IC50": "73.9 µM"}
{"Structure (SMILES)": "COc1ccc(N(Cc2csc(-c3ccc(Br)cc3)n2)C(=O)CCCCCC(=O)NO)cc1", "assay": "MTT", "conditions": "72 h", "IC50": "2.21 µM"}
{"Structure (SMILES)": "O=c1[nH]cc(F)c(=O)[nH]1", "assay": "MTT", "conditions": "48 h", "IC50": "17 µM"}
{"Structure (SMILES)": "CC(C)c1cccc(C(C)C)c1N=C1C(=O)N(Cc2ccccc2)c2ccccc21", "assay": "MTT", "conditions": "48 h", "IC50": "11.7 µM"}
{"Structure (SMILES)": "COC(=O)c1ccc2c(c1)NC(=O)/C2=C(\\Nc1ccc(N(C)C(=O)CN2CCN(C)CC2)cc1)c1ccccc1", "assay": "MTT", "conditions": "24 h", "IC50": "1.88 µM"}
{"Structure (SMILES)": "OCn1ccnc1", "assay": "MTT", "conditions": "24 h", "IC50": "10.7 µM"}
{"Structure (SMILES)": "O=C(C=Cc1ccc(OCCCOc2ccc(C=CC(=O)c3cccs3)cc2)cc1)c1cccs1", "assay": "MTT", "conditions": "48 h", "IC50": "120 µM"}
{"Structure (SMILES)": "COc1ccc(N=C2SCC(=O)N2c2nnc(-c3ccc(C(F)(F)F)cc3N=C3SCC(=O)N3c3ccc(OC)cc3)s2)cc1", "assay": "MTT", "IC50": "65.2 µM"}
{"Structure (SMILES)": "FC(F)(F)c1ccc(-c2noc(-c3nn(Cc4ccc(Cl)cc4Cl)c4ccccc34)n2)cc1", "conditions": "48 h", "IC50": "137 µM"}
{"Structure (SMILES)": "O=C1CSC(=Nc2cc(C(F)(F)F)ccc2-c2nnc(N3C(=O)CSC3=Nc3ccc([N+](=O)[O-])cc3)s2)N1c1ccc([N+](=O)[O-])cc1", "assay": "MTT", "IC50": "74.4 µM"}
{"Structure (SMILES)": "CC1(P2(=O)CCCCC2)C=CCC=C1", "assay": "MTT", "conditions": "72 h", "IC50": "> 100 µM"}
{"Structure (SMILES)": "COc1cccc2c1C(=O)c1c(O)c3c(c(O)c1C2=O)C[C@@](O)(C(=O)CO)C[C@@H]3O[C@H]1C[C@H](N)[C@H](O)[C@H](C)O1", "assay": "LDH", "conditions": "48 h", "IC50": "8.12 µM"}
{"Structure (SMILES)": "CCC(C(=O)N1C(=O)C(=Nc2ccc(Cl)cc2Br)c2ccccc21)c1ccccc1 (stereo not shown)", "assay": "MTT", "conditions": "48 h", "IC50": "30.9 µM"}
{"Structure (SMILES)": "N#Cc1ccc(-c2cc(COc3cc(=O)oc4ccccc34)on2)cc1", "assay": "MTS", "conditions": "72 h", "IC50": "> 100 µM"}
{"Structure (SMILES)": "CONC(=O)c1cccc2c1cc(C)n2-c1nc2c(c(NCc3ccccc3)n1)CCCN2", "assay": "ATP luminescence", "conditions": "72 h", "IC50": "0.7 µM"}
{"Structure (SMILES)": "Fc1ccc2c(-c3nnc(Cc4ccccc4)s3)nn(Cc3ccc(Cl)cc3Cl)c2c1", "conditions": "48 h", "IC50": "85.1 µM"}
{"Structure (SMILES)": "CC(C)c1ccc(/C=C2\\N=C(SCC(=O)c3ccccc3)N(c3ccccc3)C2=O)cc1", "assay": "MTT", "IC50": "83.7 µg/mL"}
{"Structure (SMILES)": "Cc1cc2c(C(N)=O)nccc2n1-c1nc2c(c(NCc3ccccc3)n1)CCCN2", "assay": "ATP luminescence", "conditions": "72 h", "IC50": "2.3 µM"}
{"Structure (SMILES)": "O=C1CS/C(=N\\c2cc(C(F)(F)F)ccc2-c2nnc(N3C(=O)CS/C3=N\\c3ccc(-c4ccccc4)cc3)s2)N1c1ccc(-c2ccccc2)cc1", "assay": "MTT", "IC50": "92.3 µM"}
